In brackets after ≈: the same amount, converted by molar mass.
How the values were obtained:
[1] = Inhibition of Escherichia coli LpxC C63A mutant assessed as inhibition constant incubated for 30 mins by microplate reader analysis
Outline: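 Purified E. coli LpxC C63A (15 nM final), expressed in E. coli BL21(DE3), with 25 μM UDP-3-O-[(R)-3-hydroxymyristoyl]-N-acetylglucosamine. Buffer was 40 mM MES pH 6.0, 80 μM DTT, 0.02% Brij 35 and 2% DMSO, with inhibitor at 20 nM–20 μM, for 30 min at 37 °C. The reaction was stopped with NaOH, neutralised with acetic acid, and product was derivatised with o-phthaldialdehyde/2-mercaptoethanol (ex 340, em 460 nm). Runs were done at least three times.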

Homo sapiens = species on record: Homo sapiens; experiment: Inhibition of TACE (unknown origin) at 100 uM relative to control
[2] = Plasma protein binding in human; format: ADME, cell-free
[3] = Metabolic stability in CD-1 mouse microsome; format: ADME; settings: microsomes
[4] = biological target: Elastase (Pseudomonas aeruginosa (strain ATCC 15692 / PAO1 / 1C / PRS 101 / LMG12228)) (UniProt P14756); experiment: Inhibition of Pseudomonas aeruginosa PA14 LasB at 20 uM by FRET assay relative to control
Escherichia coli [5] = experiment: Antibacterial activity against Escherichia coli BL21(DE3) assessed as Diameter of inhibition zone incubated for 20 hrs by disc diffusion assay; format: functional
Outline: (§1)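 E. coli BL21(DE3) and the defective strain D22 were grown overnight in LB at 37 °C and 200 rpm, and 150 μL was spread on LB agar. Each compound (0.15 μmol in 10 or 15 μL DMSO) was spotted on 6 mm filter paper discs, with DMSO as negative and CHIR-090 as positive control. Plates were incubated overnight at 37 °C and the growth-inhibition zone diameter was measured.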

Escherichia coli [6] = experiment: Antibacterial activity against Escherichia coli D22 assessed as diameter of inhibition zone incubated for 20 hrs by disc diffusion assay; format: functional; outline: as §1
Escherichia coli [7] = experiment: Antibacterial activity against Escherichia coli BL21(DE3) assessed as inhibition of visible bacterial growth incubated for 20 hrs by microdilution method; format: functional
Outline: (§2)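 Broth microdilution in LB. Overnight cultures (37 °C, 200 rpm) were diluted 1:1000 and mixed with 2-fold compound dilutions in DMSO, giving 5 × 10⁵ cfu mL⁻¹, 5% DMSO and final compound concentrations of 64–0.016 μg mL⁻¹. Plates were incubated 20 h at 37 °C. MIC was the lowest concentration preventing visible growth, from at least three runs on separate days.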

Escherichia coli [8] = experiment: Antibacterial activity against Escherichia coli D22 assessed as inhibition of visible bacterial growth incubated for 20 hrs by microdilution method; format: functional; outline: as §2
[9] = Metabolic stability in CD-1 mouse liver S9 fraction assessed as half life in presence of NADPH by HPLC-MS/MS analysis; format: ADME, subcellular
Outline: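 Compound at 1 μM was incubated at 37 °C for 120 min with pooled mouse liver S9 (1 mg/mL), 2 mM NADPH, 1 mM UDPGA, 10 mM MgCl₂, 5 mM GSH and 0.1 mM PAPS. Aliquots taken at set times were quenched with 2 volumes of cold acetonitrile containing diphenhydramine internal standard and centrifuged. Remaining compound was quantified by HPLC–MS/MS to derive half-life, with testosterone, verapamil and ketoconazole as activity controls.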

[10] = biological target: T1, UDP-3-O-acyl-N-acetylglucosamine deacetylase (Pseudomonas aeruginosa, UniProt B5ATN6); experiment: Inhibition of Pseudomonas aeruginosa LpxC
T1 sequence (B5ATN6 whole entry): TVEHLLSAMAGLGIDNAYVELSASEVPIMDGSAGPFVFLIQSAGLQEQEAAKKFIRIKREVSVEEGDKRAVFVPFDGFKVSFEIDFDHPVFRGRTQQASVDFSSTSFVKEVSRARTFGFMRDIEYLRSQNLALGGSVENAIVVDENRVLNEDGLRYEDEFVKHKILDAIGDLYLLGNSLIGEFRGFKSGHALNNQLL
Outline: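 Buffer was 50 mM potassium phosphate pH 7.5, 80 μM DTT, 0.02% Brij 35 and 2% DMSO, with inhibitor at 5 nM–5 μM, for 30 min at 37 °C. The reaction was stopped with HCl. Substrate and product were quantified by LC–MS/MS MRM peak areas relative to the uninhibited reaction, in at least two runs.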

Elastase = Elastase (Pseudomonas aeruginosa (strain ATCC 15692 / PAO1 / 1C / PRS 101 / LMG12228), UniProt P14756); experiment: Inhibition of Pseudomonas aeruginosa PA14 LasB by FRET assay
Chain of Elastase (P14756 whole entry): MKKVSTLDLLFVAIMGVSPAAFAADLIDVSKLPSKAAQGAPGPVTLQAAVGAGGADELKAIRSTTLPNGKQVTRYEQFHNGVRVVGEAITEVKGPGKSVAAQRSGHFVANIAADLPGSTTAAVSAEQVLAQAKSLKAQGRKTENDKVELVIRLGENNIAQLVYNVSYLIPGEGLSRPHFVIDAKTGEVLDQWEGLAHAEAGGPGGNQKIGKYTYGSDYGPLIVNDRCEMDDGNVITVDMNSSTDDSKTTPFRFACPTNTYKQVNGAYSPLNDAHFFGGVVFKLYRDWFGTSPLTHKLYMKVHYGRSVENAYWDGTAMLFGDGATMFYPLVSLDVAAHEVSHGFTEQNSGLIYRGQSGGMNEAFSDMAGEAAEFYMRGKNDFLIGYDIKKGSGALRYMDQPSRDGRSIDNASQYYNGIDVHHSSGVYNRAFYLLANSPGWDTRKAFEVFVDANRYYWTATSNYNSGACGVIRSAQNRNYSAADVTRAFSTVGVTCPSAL

Chain of Elastase (Pseudomonas aeruginosa (strain ATCC 15692 / PAO1 / 1C / PRS 101 / LMG12228)) (P14756 198-498 limits assumed): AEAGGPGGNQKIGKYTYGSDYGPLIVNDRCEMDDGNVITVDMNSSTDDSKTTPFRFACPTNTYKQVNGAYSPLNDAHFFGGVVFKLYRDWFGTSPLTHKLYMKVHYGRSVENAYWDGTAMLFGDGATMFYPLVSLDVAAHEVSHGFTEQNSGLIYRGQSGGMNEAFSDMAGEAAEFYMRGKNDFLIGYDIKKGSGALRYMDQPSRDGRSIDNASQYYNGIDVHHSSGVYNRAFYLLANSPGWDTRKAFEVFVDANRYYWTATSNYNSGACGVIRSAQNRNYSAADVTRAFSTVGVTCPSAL

| SMILES | Ki [1] [nM] | inhibition [4] [%] | diameter of the inhibition zone (DIZ) (Escherichia coli [5]) | further results |
| --- | --- | --- | --- | --- |
| O=C(NC[C@H](OCc1ccc(C#Cc2ccc(CN3CCOCC3)cc2)cc1)C(=O)NO)c1c[nH]c2ccccc12 | 10.7 | – | – | inhibition (Homo sapiens): < 10%; fraction unbound [2]: < 0.03; Stability [3]: Stable |
| O=C(NC[C@H](OCc1ccc(C#Cc2ccc(CN3CCOCC3)cc2)cc1)C(=O)NO)c1ccc(-c2ccccc2)cc1 | > 2540 | < 10 | – | – |
| O=C(NO)[C@H](CO)OCc1ccc(C#Cc2ccc(CN3CCOCC3)cc2)cc1 | 410 | – | 15.7 mm | diameter of the inhibition zone (DIZ) (Escherichia coli [6]): 25.8 mm; MIC (Escherichia coli [7]): 32 µg/mL (≈ 78 µM); MIC (Escherichia coli [8]): 1 µg/mL (≈ 2.44 µM) |
| O=C(COCc1ccc(C#Cc2ccc(CN3CCOCC3)cc2)cc1)NO | 1500 | – | 16.5 mm | diameter of the inhibition zone (DIZ) (Escherichia coli [6]): 20.3 mm; MIC (Escherichia coli [7]): 64 µg/mL (≈ 168 µM); MIC (Escherichia coli [8]): 1 µg/mL (≈ 2.63 µM) |
| O=C(NC[C@@H](OCc1ccc(C#Cc2ccc(CN3CCOCC3)cc2)cc1)C(=O)NO)c1c[nH]c2ccccc12 | 1580 | – | – | – |
| O=C(NC[C@@H](OCc1ccc(C#Cc2ccc(CN3CCOCC3)cc2)cc1)C(=O)NO)c1cnc2ccccc2c1 | > 2540 | – | – | – |
| O=C(NO)[C@H](COCc1ccccc1)OCc1ccc(C#Cc2ccc(CN3CCOCC3)cc2)cc1 | – | – | <=6 mm | – |
| O=C(NC[C@H](OCc1ccc(C#Cc2ccc(CN3CCOCC3)cc2)cc1)C(=O)NO)c1ccccc1 | – | – | – | MIC (Escherichia coli [7]): > 16 µg/mL |
| O=C(NC[C@H](OCc1ccc(C#Cc2ccc(CN3CCOCC3)cc2)cc1)C(=O)NO)c1cccc(-c2ccccc2)c1 | 41.5 | < 10 | – | – |
| O=C(NO)[C@H](OCc1ccc(C#Cc2ccc(CN3CCOCC3)cc2)cc1)[C@H](O)COCc1ccccc1 | – | < 10 | – | – |
| O=C(NC[C@H](OCc1ccc(C#Cc2ccc(CN3CCOCC3)cc2)cc1)C(=O)NO)c1cc(-c2ccccc2)[nH]n1 | 85.2 | < 10 | – | – |
| O=C(NC[C@@H](OCc1ccc(C#Cc2ccc(CN3CCOCC3)cc2)cc1)C(=O)NO)c1ccc2[nH]ccc2c1 | 1150 | – | – | – |
| O=C(NC[C@H](OCc1ccc(C#Cc2ccc(CN3CCOCC3)cc2)cc1)C(=O)NO)c1cc2ccccc2[nH]1 | 87 | < 10 | – | – |
| Cc1noc(C)c1C(=O)NC[C@H](OCc1ccc(C#Cc2ccc(CN3CCOCC3)cc2)cc1)C(=O)NO | 127 | – | – | – |
| O=C(NC[C@@H](OCc1ccc(C#Cc2ccc(CN3CCOCC3)cc2)cc1)C(=O)NO)c1cccc(-c2ccccc2)c1 | > 2540 | – | – | – |
| O=C(NC[C@H](OCc1ccc(C#Cc2ccc(CN3CCOCC3)cc2)cc1)C(=O)NO)c1ccc2[nH]ccc2c1 | 9.46 | < 10 | – | Stability [3]: Stable |
| O=C(NC[C@@H](OCc1ccc(C#Cc2ccc(CN3CCOCC3)cc2)cc1)C(=O)NO)c1ccc(-c2ccccc2)cc1 | > 2540 | – | – | – |
| O=C(NO)[C@@H](CO)OCc1ccc(C#Cc2ccc(CN3CCOCC3)cc2)cc1 | 240 | – | 12.3 mm | diameter of the inhibition zone (DIZ) (Escherichia coli [6]): 22 mm; MIC (Escherichia coli [7]): 64 µg/mL (≈ 156 µM); MIC (Escherichia coli [8]): 2 µg/mL (≈ 4.87 µM) |

| SMILES | Ki [1] [nM] | inhibition [4] [%] | diameter of the inhibition zone (DIZ) (Escherichia coli [5]) | further results |
| --- | --- | --- | --- | --- |
| O=C(NC[C@H](OCc1ccc(C#Cc2ccc(CN3CCOCC3)cc2)cc1)C(=O)NO)c1cc[nH]n1 | – | – | – | t1/2 [9]: 1.07 h; Stability [3]: Stable |
| O=C(NC[C@@H](OCc1ccc(C#Cc2ccc(CN3CCOCC3)cc2)cc1)C(=O)NO)c1ccccc1 | – | – | – | MIC (Escherichia coli [7]): > 16 µg/mL |
| Cc1noc(C)c1COC[C@H](O)[C@H](OCc1ccc(C#Cc2ccc(CN3CCOCC3)cc2)cc1)C(=O)NO | – | < 10 | – | – |
| CCc1ccc(-c2ccc(C(=O)N[C@H](C(=O)NO)[C@@H](C)NCc3ccccn3)cc2)cc1 | – | – | – | IC50 [10]: 94.8 nM |
| O=C(NO)[C@@H](OCc1ccc(C#Cc2ccc(CN3CCOCC3)cc2)cc1)[C@@H](O)COCc1ccccc1 | 280 | 61 | 11.2 mm | diameter of the inhibition zone (DIZ) (Escherichia coli [6]): 19.5 mm; IC50 (Elastase): 17700 nM; MIC (Escherichia coli [7]): 4 µg/mL (≈ 7.54 µM); MIC (Escherichia coli [8]): 0.13 µg/mL (≈ 0.245 µM) |
| O=C(NC[C@@H](OCc1ccc(C#Cc2ccc(CN3CCOCC3)cc2)cc1)C(=O)NO)c1cc2ccccc2[nH]1 | > 2540 | – | – | – |
| O=C(NC[C@@H](OCc1ccc(C#Cc2ccc(CN3CCOCC3)cc2)cc1)C(=O)NO)c1cc(-c2ccccc2)[nH]n1 | > 2540 | – | <=6 mm | – |
| O=C(NC[C@@H](OCc1ccc(C#Cc2ccc(CN3CCOCC3)cc2)cc1)C(=O)NO)c1ccc(Oc2ccccc2)cc1 | > 2540 | – | – | – |
| O=C(NC[C@H](OCc1ccc(C#Cc2ccc(CN3CCOCC3)cc2)cc1)C(=O)NO)c1ccc2ccccc2n1 | 377 | – | – | – |
| O=C(NC[C@@H](OCc1ccc(C#Cc2ccc(CN3CCOCC3)cc2)cc1)C(=O)NO)c1ccc2ccccc2n1 | > 2540 | – | <=6 mm | – |
| O=C(NO)[C@@H](COCc1ccccc1)OCc1ccc(C#Cc2ccc(CN3CCOCC3)cc2)cc1 | – | – | <=6 mm | – |
| O=C(NO)[C@H](OCc1ccc(C#Cc2ccc(CN3CCOCC3)cc2)cc1)[C@@H](O)COCc1ccccc1 | 870 | < 10 | 8.5 mm | diameter of the inhibition zone (DIZ) (Escherichia coli [6]): 13.3 mm; MIC (Escherichia coli [7]): > 64 µg/mL; MIC (Escherichia coli [8]): 4 µg/mL (≈ 7.54 µM) |
| Cc1noc(C)c1C(=O)NC[C@@H](OCc1ccc(C#Cc2ccc(CN3CCOCC3)cc2)cc1)C(=O)NO | > 2540 | < 10 | – | – |
| O=C(NC[C@H](OCc1ccc(C#Cc2ccc(CN3CCOCC3)cc2)cc1)C(=O)NO)c1ccc(Oc2ccccc2)cc1 | 323 | < 10 | – | – |
| O=C(NC[C@H](OCc1ccc(C#Cc2ccc(CN3CCOCC3)cc2)cc1)C(=O)NO)c1cnc2ccccc2c1 | 117 | < 10 | – | – |
| O=C(NO)[C@H](CN(Cc1ccccc1)Cc1ccccc1)OCc1ccc(C#Cc2ccc(CN3CCOCC3)cc2)cc1 | > 2540 | < 10 | <=6 mm | MIC (Escherichia coli [7]): 8 µg/mL (≈ 13.6 µM) |
| O=C(NO)[C@@H](OCc1ccc(C#Cc2ccc(CN3CCOCC3)cc2)cc1)[C@H](O)COCc1ccccc1 | – | 64.9 | – | IC50 (Elastase): 14800 nM |
| O=C(NO)[C@@H](CN(Cc1ccccc1)Cc1ccccc1)OCc1ccc(C#Cc2ccc(CN3CCOCC3)cc2)cc1 | > 2540 | – | <=6 mm | diameter of the inhibition zone (DIZ) (Escherichia coli [6]): <=6 mm; MIC (Escherichia coli [7]): > 64 µg/mL |
